According to ChEMBL document CHEMBL1142206, “Cysteine protease inhibitors block Toxoplasma gondii microneme secretion and cell invasion” (Antimicrob Agents Chemother, 2007):
Calls of active or inactive are those of the source. The calls are words filed in the database; no cut-off is given here.

Columns and labels:
Toxoplasma gondii [1] = experiment: Inhibition of Toxoplasma gondii 2F1 invasion in HFF cells assessed as beta-galactosidase activity at 10 uM; assay type: functional, organism-based
How it was run: (§1)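 2F1 tachyzoites in invasion medium (DMEM, 1% FBS, 10 mM HEPES) at 4 × 10^6/ml, preincubated 15 min at room temperature with inhibitor (10 or 50 μM) or DMSO, then loaded onto HFF monolayers for 30 min at 37°C, 5% CO2. Washed six times with cold PBS containing Ca/Mg, lysed, and β-gal measured with CPRG (45 min, 37°C) at A550. Two independent experiments in duplicate.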

Toxoplasma gondii [2] = experiment: Inhibition of microneme protein secretion in Toxoplasma gondii 2F1
Toxoplasma gondii [3] = experiment: Inhibition of Toxoplasma gondii 2F1 invasion in HFF cells by red/green invasion assay; assay type: functional, organism-based; settings: 2F1, HFF
How it was run: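 Red/green assay: 2F1 parasites (5 × 10^7/ml in invasion medium) preincubated 15 min at room temperature with inhibitor (0.1 to 100 μM) or DMSO, then put on HFF for 15 min at 37°C. After fixation, attached parasites were stained with rabbit anti-SAG1 before permeabilization and invaded ones with MAb 9E11 after 0.1% Triton; DAPI marked nuclei. Associated parasites per host nucleus normalized to solvent control; three experiments, eight fields/well.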

Toxoplasma gondii [4] = experiment: Effect on gliding motility in Toxoplasma gondii RH at 50 uM; assay type: functional, organism-based
How it was run: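 RH tachyzoites in HHE medium (HBSS, 10 mM HEPES, 1 mM EGTA), pretreated 15 min at room temperature with 50 μM inhibitor or DMSO, then allowed to glide 15 min at 37°C on slides coated with 50% FBS or poly-L-lysine. Fixed, and SAG1-containing trails stained with MAb 9E11 and visualized by epifluorescence at ×600.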

Toxoplasma gondii [5] = experiment: Inhibition of Toxoplasma gondii 2F1 invasion in HFF cells assessed as beta-galactosidase activity at 50 uM relative to control; assay type: functional; settings: 2F1, HFF; how it was run: as §1
Toxoplasma gondii [6] = experiment: Reduction of MIC10 secretion in Toxoplasma gondii 2F1 at 50 uM; assay type: functional, organism-based
How it was run: (§2)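 2F1 parasites in DGH medium (DMEM, 2 mM glutamine, 10 mM HEPES), ~3–6 × 10^7 per reaction, pretreated 15 min at room temperature with 50 μM inhibitor or DMSO. Induced secretion used 2 min at 37°C with 1% ethanol; basal secretion used 20 min at 37°C without ethanol. Supernatant (ESA) immunoblotted for MIC2, AMA1, MIC5, MIC10 and GRA1; chemiluminescence quantified by CCD.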

Toxoplasma gondii [7] = experiment: Reduction of MIC5 secretion in Toxoplasma gondii 2F1 at 50 uM; assay type: functional, organism-based; how it was run: as §2
Toxoplasma gondii [8] = experiment: Reduction of AMA1 secretion in Toxoplasma gondii 2F1 at 50 uM; assay type: functional, organism-based; how it was run: as §2

Compound: CC(C)C[C@H](/C=C/S(=O)(=O)c1ccccc1)NC(=O)[C@@H](CC(C)C)NC(=O)[C@@H](CC(C)C)NC(=O)OCc1ccccc1
- Activity (Toxoplasma gondii [1]): inactive
- IC50 (Toxoplasma gondii [2]): 50 µM
- IC50 (Toxoplasma gondii [3]): 12.5 µM
- Activity (Toxoplasma gondii [4]): Active
- inhibition at 50 µM (Toxoplasma gondii [5]): 50%
- Activity (Toxoplasma gondii [6]): Active
- Activity (Toxoplasma gondii [7]): Active
- Activity (Toxoplasma gondii [8]): Active

Compound: CC(=O)N1CCC[C@H]1C(=O)N[C@@H](CCCNC(=N)N)C(=O)N[C@@H](CC(C)C)C(=O)N[C@H](/C=C/S(=O)(=O)c1ccccc1)CC(N)=O
- Activity (Toxoplasma gondii [1]): inactive

Compound: CC(=O)N[C@@H](Cc1ccc(O)cc1)C(=O)N[C@@H](CCCCN)C(=O)N[C@@H](CC(C)C)C(=O)N[C@H](/C=C/S(=O)(=O)c1ccccc1)CC(N)=O
- Activity (Toxoplasma gondii [1]): inactive

Compound: CC(=O)N1CCC[C@H]1C(=O)N[C@@H](CCCCN)C(=O)N[C@@H](CCCCN)C(=O)N[C@H](/C=C/S(=O)(=O)c1ccccc1)CC(N)=O
- Activity (Toxoplasma gondii [1]): inactive

Compound: CC(=O)N[C@@H](Cc1ccc(O)cc1)C(=O)N[C@@H](CCCCN)C(=O)N[C@@H](CCCNC(=N)N)C(=O)N[C@H](/C=C/S(=O)(=O)c1ccccc1)CC(N)=O
- Activity (Toxoplasma gondii [1]): inactive

Compound: CC(=O)N[C@@H](Cc1ccc(O)cc1)C(=O)N[C@@H](CCCNC(=N)N)C(=O)N[C@@H](CC(C)C)C(=O)N[C@H](/C=C/S(=O)(=O)c1ccccc1)CC(N)=O
- Activity (Toxoplasma gondii [1]): inactive

Compound: CCC(C)[C@H](NC(=O)C1OC1C(=O)NCC(C)C)C(=O)N1CCC[C@@H]1C(=O)O (stereo partly drawn)
- Activity (Toxoplasma gondii [1]): inactive

Compound: CC(=O)N1CCC[C@H]1C(=O)N[C@@H](CCCCN)C(=O)N[C@@H](CCCNC(=N)N)C(=O)N[C@H](/C=C/S(=O)(=O)c1ccccc1)CC(N)=O
- Activity (Toxoplasma gondii [1]): inactive

Compound: CC(=O)N1CCC[C@H]1C(=O)N[C@@H](CCCNC(=N)N)C(=O)N[C@@H](CCCCN)C(=O)N[C@H](/C=C/S(=O)(=O)c1ccccc1)CC(N)=O
- Activity (Toxoplasma gondii [1]): inactive

Compound: CC(C)C[C@H](/C=C/S(=O)(=O)c1ccccc1)NC(=O)[C@@H](CC(C)C)NC(=O)[C@@H](CC(C)C)NC(=O)Cc1cc(I)c(O)c([N+](=O)[O-])c1
- Activity (Toxoplasma gondii [1]): inactive

Compound: Cc1cccc(C)c1C(=O)OCC(=O)[C@@H](N)CC(C)C
- Activity (Toxoplasma gondii [1]): inactive

Compound: Cc1cccc(C)c1C(=O)OCC(=O)[C@@H](N)CCCNC(=N)N
- Activity (Toxoplasma gondii [1]): inactive

Compound: CC(=O)N[C@@H](Cc1ccc(O)cc1)C(=O)N[C@@H](CCCCN)C(=O)N[C@@H](CCCCN)C(=O)N[C@H](/C=C/S(=O)(=O)c1ccccc1)CC(N)=O
- Activity (Toxoplasma gondii [1]): inactive

Compound: Cc1cccc(C)c1C(=O)OCC(=O)[C@@H](N)CC(N)=O
- Activity (Toxoplasma gondii [1]): inactive

Compound: CCOC(=O)[C@H]1O[C@@H]1C(=O)N[C@@H](CC(C)C)C(=O)NCCC(C)C
- Activity (Toxoplasma gondii [1]): inactive

Compound: CC(=O)N1CCC[C@H]1C(=O)N[C@@H](CCCCN)C(=O)N[C@@H](CC(C)C)C(=O)N[C@H](/C=C/S(=O)(=O)c1ccccc1)CC(N)=O
- Activity (Toxoplasma gondii [1]): inactive

Compound: Cc1cccc(C)c1C(=O)OCC(=O)CN
- Activity (Toxoplasma gondii [1]): inactive

Compound: CC(C)C[C@@H](/C=C/S(C)(=O)=O)NC(=O)[C@H](CC(C)C)NC(=O)[C@H](CC(C)C)NC(=O)[C@@H](N)Cc1ccc(O)cc1
- Activity (Toxoplasma gondii [1]): inactive

Compound: CC(C)C[C@@H](NC(=O)N1CCOCC1)C(=O)N[C@@H](/C=C/S(=O)(=O)c1ccccc1)CCc1ccccc1
- IC50 (Toxoplasma gondii [2]): 25 µM
- IC50 (Toxoplasma gondii [3]): 10 µM
- Activity (Toxoplasma gondii [4]): Active
- inhibition at 50 µM (Toxoplasma gondii [5]): 70%
- Activity (Toxoplasma gondii [6]): Active
- Activity (Toxoplasma gondii [7]): Active
- Activity (Toxoplasma gondii [8]): Active

Compound: CC(C)C[C@H](NC(=O)[C@H]1O[C@@H]1C(=O)O)C(=O)NCCCCN=C(N)N
- Activity (Toxoplasma gondii [1]): inactive

Compound: CCOC(=O)C1OC1C(=O)N[C@@H](CC(C)C)C(=O)NCCc1ccc(O)cc1 (stereo partly drawn)
- Activity (Toxoplasma gondii [1]): inactive

Compound: O=c1oc(Cl)c(Cl)c2ccccc12
- Activity (Toxoplasma gondii [1]): inactive
- IC50 (Toxoplasma gondii [3]): 12.5 µM

Compound: CC(=O)N[C@@H](Cc1ccc(O)cc1)C(=O)N[C@@H](CCCNC(=N)N)C(=O)N[C@@H](CCCCN)C(=O)N[C@H](/C=C/S(=O)(=O)c1ccccc1)CC(N)=O
- Activity (Toxoplasma gondii [1]): inactive

Compound: CN1CCN(C(=O)N[C@@H](Cc2ccccc2)C(=O)N[C@H](/C=C/S(=O)(=O)c2ccccc2)CCc2ccccc2)CC1
- Activity (Toxoplasma gondii [1]): inactive
